Most compounds without a hit are left out; they make up all but 1.7% or so of the library.
M1 PAM parental: M1 PAM counterscreen hit in parental CHO-K1 cells | ATP EC20, Fluo-8 calcium fluorescence; 0% at ATP EC20, 100% at ATP max | 0.02% of 360,000 active | activation, % at 3 µM | AID 602247;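 active means activation above the run cutoff, the mean activation of all test compounds plus 3 SD, cut at about 40% in these data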;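 further: peak over basal fluorescence ratio in a 140 s read after ATP addition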
M1 ag parental: M1 agonist counterscreen hit in parental CHO-K1 cells | Fluo-8 calcium fluorescence; scaled to maximal ATP response, vehicle zero | activation, % at 3 µM | 0.48% of 360,000 active | AID 602248; in the data active means activation above about 15%;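 further: untransfected CHO-K1 host cells lacking M1 receptor as counterscreen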
CHRM5 antagonist: blocks acetylcholine activation of human M5 receptor | P08912 | CHO-hM5 cells, Fluo-8 calcium fluorescence, ACh EC80 | inhibition, % at 3 µM | 0.59% of 360,000 active;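 active means inhibition above a per-plate cutoff, the mean of that plate's test compounds plus 3 SD, cut at about 27% in these data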;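 further: 0% = acetylcholine EC80 with DMSO and 100% = DMSO without agonist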
M5 PAM: potentiates acetylcholine response at human M5 receptor; CHO-K1 hM5, Fluo-8 calcium, ACh EC20 PAM; 0% = ACh EC20, 100% = ACh EC100; 0.3% of 360,000 active; activation, % at 3 µM; P08912;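 active means activation above the run cutoff, the mean activation of all test compounds plus 3 SD, cut at about 18% in these data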
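Replicates: One well per compound, no replicates | System: Human M5 receptor in CHO-K1 cells | Benchmarks: Low control EC20 acetylcholine (0%), high control EC100 acetylcholine (100%) | Probe or stimulus: Acetylcholine, EC20 level | Times: Fluo-8 loading 80 min at 37 °C plus 30 min room temperature | Signal: Intracellular calcium via Fluo-8 fluorescence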
CHO-K1 Ca antag: M1 antagonist counterscreen hit in parental CHO-K1 cells; ATP-induced calcium, Fluo-8 fluorescence; inhibition, % at 3 µM; 0.6% of 360,000 active;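 active means inhibition above a per-plate cutoff, the plate's mean sample inhibition plus 3 SD, cut at about 24% in these data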;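 further: 0% = DMSO plus EC80 ATP and 100% = DMSO alone without ATP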
CHRM5 agonist: CHRM5 agonism in calcium assay. P08912. CHO-K1 hM5 cells, Fluo-8 calcium fluorescence; 0% DMSO wells, 100% maximal acetylcholine response. activation, % at 3 µM. 0.19% of 360,000 active. AID 624037;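 active means activation above the run's mean over test compounds plus 3 SD, cut at about 23% in these data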;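 further: signal is peak over basal fluorescence ratio across the kinetic read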
Starred values were filed as active, the others as inactive.

SMILES | M1 PAM parental | M1 ag parental | CHRM5 antagonist | M5 PAM | CHO-K1 Ca antag | CHRM5 agonist
CC[n+]1ccccc1/C=C/c1ccc(N(C)C)cc1 | 19 | 3 | -2 | 0 | 3 | -4
COc1ccc(-c2csc(N(CCCN(C)C)C(=O)c3cccs3)n2)cc1 | 19 | 8 | 38* | -16 | 3 | -4
CCC(C(=O)Nc1cc(Cl)ccc1OC)c1ccccc1 (stereo unspecified) | 31 | 2 | -11 | 19* | -12 | -4
CCOc1cc(CNn2cnnc2)cc(Br)c1OCC(=O)NC1CCCCC1 | -9 | 0 | -9 | 0 | 29* | 2
CC(=O)Nc1ccc(CN2CCCC(C(=O)c3cccc(C(F)(F)F)c3)C2)cc1 (stereo unspecified) | 20 | 3 | 8 | -6 | -3 | -9
CCOC(=O)NC(=O)/C(C#N)=N/Nc1ccc(F)cc1 | -6 | 1 | 5 | 9 | 27* | 1
COc1ccc(NC2=C(Cl)C(=O)N(c3ccccc3)C2=O)c(OC)c1 | 16 | 1 | -3 | -1 | -6 | 2
CCOC(=O)N1CCN(C2=C(NS(=O)(=O)c3ccccc3)C(=O)c3ccccc3C2=O)CC1 | 14 | 1 | 1 | -3 | -9 | -2
CCOC(=O)c1cccc(NC(=O)C2CCN(S(=O)(=O)c3cccs3)CC2)c1 | 1 | 5 | 6 | -6 | 2 | 4
CCCCCCCCCCCCCCCC[N+](C)(C)CCl | 18 | 0 | 29* | -45 | -13 | -11
COc1ccc(NC(=S)NC(NC(=O)c2ccc(Cl)cc2Cl)C(Cl)(Cl)Cl)c([N+](=O)[O-])c1 (stereo unspecified) | 1 | 8 | 28* | -21 | 3 | 6
COc1ccc(NC(=O)COc2ccccc2Cc2ccccc2)cc1S(N)(=O)=O | -2 | 18* | 30* | -13 | 48* | 9
OCC[C@@H]1C[C@H](O)[C@@H](O)[C@]2(OCc3cc(Cl)ccc32)O1 | 0 | 0 | -6 | 6 | 21 | 1
COc1ccc(-n2c(C)nc(N)c2C(=O)c2ccccc2)cc1 | 15 | 1 | -4 | 7 | -8 | 2
Cc1cc(=O)oc2cc(OC(C)C(=O)Nc3ccc(N4CCCCC4)cc3)ccc12 (stereo unspecified) | -11 | 1 | -5 | 8 | 13 | 0
CC(=O)c1cc2c(cc1NC(=O)CN1CCN(c3cccc(C(F)(F)F)c3)CC1)OCO2 | 5 | 2 | 4 | 1 | 3 | 0
FC(F)(F)Sc1ccc(NC(=S)NCc2ccccc2)cc1 | -19 | 11 | 28* | -22 | 31* | 2
COC(=O)C1(c2ccccc2)NC(c2cccs2)C2C(=O)N(c3ccccc3)C(=O)C21 (stereo unspecified) | 31 | 12 | -11 | -3 | -14 | 53*
O=C(C[n+]1cc(-c2ccccc2)n2c1CCC2)c1cccs1 | -8 | 1 | 8 | 8 | -11 | -9
COc1ccccc1NC(=O)Cn1nnc(C(=O)NCc2cccs2)c1N | 21 | 1 | -15 | 5 | -18 | 2
COc1ccccc1Cn1c(=O)[nH]c2cccnc21 | 19 | 0 | 6 | 41* | 6 | -5
COC(=O)c1ccc(CN2CCC(Oc3ccc(C(=O)N4CCCCC4)cc3)CC2)cc1 | 22 | 4 | 22 | -16 | -9 | -7
Nn1cnc2c(c1=O)C1(CCCCC1)Cc1ccccc1-2 | 24 | 0 | 4 | 1 | -7 | 0
Oc1ccccc1C1OCC2(CO1)COC(c1ccccc1O)OC2 (stereo unspecified) | 0 | 0 | -11 | -4 | -12 | 0
CCn1c2ccccc2c2nc3ccccc3nc21 | 18 | 1 | -1 | 1 | -1 | -4
OCCCNc1nc(-c2ccc(Br)cc2)nnc1-c1ccc(Cl)cc1 | 8 | 1 | -7 | -1 | -4 | -5
Cc1ccc(C)n1CCN1CCN(CC(=O)Nc2ccc(S(N)(=O)=O)cc2)CC1 | -5 | 0 | -4 | 5 | 29* | 0
CCOc1ccccc1NC(=O)NS(=O)(=O)c1ccc(C)cc1 | 1 | 0 | 14 | -12 | -1 | 1
COc1ccccc1N1CCN(C(=O)c2cccc3c(=O)c(C)c(-c4ccccc4)oc23)CC1 | 16 | 7 | 12 | -19 | 2 | 26*
O=C1Nc2ccc(Cl)cc2C(=O)C1(F)c1ccccc1 (stereo unspecified) | 15 | 17* | 1 | 4 | 1 | -2

Assay outcomes from PubChem.
